Data on 27 compounds can be found in ChEMBL document CHEMBL4052818, “Design, Synthesis, and Biological Assessment of Biased Allosteric Modulation of the Urotensin II Receptor Using Achiral 1,3,4-Benzotriazepin-2-one Turn Mimics” (J Med Chem, 2017).

The target in assay [1] is T1, Urotensin-2 receptor (Rattus norvegicus) (UniProt P49684).
T1 sequence (whole entry): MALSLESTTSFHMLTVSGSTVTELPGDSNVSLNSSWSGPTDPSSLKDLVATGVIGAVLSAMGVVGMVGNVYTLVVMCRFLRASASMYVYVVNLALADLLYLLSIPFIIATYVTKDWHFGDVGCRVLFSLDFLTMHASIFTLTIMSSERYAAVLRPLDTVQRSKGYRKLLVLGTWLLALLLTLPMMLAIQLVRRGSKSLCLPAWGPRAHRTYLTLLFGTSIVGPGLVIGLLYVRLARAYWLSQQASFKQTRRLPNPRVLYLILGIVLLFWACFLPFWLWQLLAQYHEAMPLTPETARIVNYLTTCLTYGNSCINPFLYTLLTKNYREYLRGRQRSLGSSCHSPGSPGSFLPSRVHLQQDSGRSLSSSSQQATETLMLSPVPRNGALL
In words: Allosteric modulation of urotensin-2 receptor in Sprague-Dawley rat thoracic aorta assessed as change in URP-mediated aortic ring contraction by measuring URP Emax at 10^-5M preincubated for 15 mins followed by URP addition relative to KCl (reference value: 118 +/- 2%).

The target of assay [2] is T1, Urotensin-2 receptor (Rattus norvegicus). In words: Allosteric modulation of urotensin-2 receptor in Sprague-Dawley rat thoracic aorta assessed as change in human urotensin-2-mediated aortic ring contraction by measuring urotensin-2 Emax at 10^-5M preincubated for 15 mins followed by urotensin-2 addition relative to KCl (reference value: 103 +/- 2%).
For assay [3] the target is unchanged. Kind of assay: Agonist activity at urotensin-2 receptor in Sprague-Dawley rat thoracic aorta assessed as induction of aortic ring contraction at 10^-5 M incubated for 15 mins. The method, boiled down: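 Endothelium-denuded 4 mm thoracic aortic rings from adult male rats (250–300 g) were held in organ baths of oxygenated Krebs–Henseleit. A 40 mM KCl contraction served as the initial control. Each analogue was added alone at 10−5 M, and the contraction was expressed as % of the KCl response.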

Assay [4] deals with T2, Urotensin-2 receptor (Homo sapiens) (UniProt Q9UKP6).
T2 sequence (whole entry): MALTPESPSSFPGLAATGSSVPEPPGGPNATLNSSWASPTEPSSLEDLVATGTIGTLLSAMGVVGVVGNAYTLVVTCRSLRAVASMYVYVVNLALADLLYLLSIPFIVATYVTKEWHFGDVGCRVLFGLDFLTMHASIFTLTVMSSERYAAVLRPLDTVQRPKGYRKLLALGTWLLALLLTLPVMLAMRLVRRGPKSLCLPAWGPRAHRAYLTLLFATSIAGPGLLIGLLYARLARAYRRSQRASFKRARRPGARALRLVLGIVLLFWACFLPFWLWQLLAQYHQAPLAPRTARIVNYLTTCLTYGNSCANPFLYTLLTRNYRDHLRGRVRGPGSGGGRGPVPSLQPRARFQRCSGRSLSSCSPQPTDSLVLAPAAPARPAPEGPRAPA
In words: Allosteric modulation of human urotensin-2 receptor expressed in HEK293 cells assessed as change in human urotensin-2-induced Gq activation by measuring urotensin-2 Emax at 10^-5 M preincubated for 30 mins followed by urotensin-2 addition by BRET assay (reference value: 100 +/- 3%). In kind it is cell-based. (In general: Bioluminescence resonance energy transfer reports proximity on the nanometre scale.)

Assay [5] addresses T2, Urotensin-2 receptor (Homo sapiens). In words: Allosteric modulation of human urotensin-2 receptor expressed in HEK293 cells assessed as change in URP-induced Gq activation by measuring URP Emax at 10^-5 M preincubated for 30 mins followed by URP addition by BRET assay (reference value: 100 +/- 3%). In kind it is cell-based.
Assay [6] shares this target. Kind of assay: Allosteric modulation of human urotensin-2 receptor expressed in HEK293 cells assessed as change in URP-induced G12 activation by measuring URP Emax at 10^-5 M preincubated for 30 mins followed by URP addition by BRET assay (reference value: 100 +/- 7%). Format: cell-based.
Assay [7] shares this target. Kind of assay: Allosteric modulation of human urotensin-2 receptor expressed in HEK293 cells assessed as change in human urotensin-2-induced G12 activation by measuring urotensin-2 Emax at 10^-5 M preincubated for 30 mins followed by urotensin-2 addition by BRET assay (reference value: 100 +/- 6%). In kind it is cell-based.
Assay [8] has the same target. In words: Agonist activity at human urotensin-2 receptor expressed in HEK293 cells assessed as G12 activation at 10^-5 M […] by BRET assay. Format: cell-based. The method, boiled down:
(§1)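 HEK293-UT cells were transfected with a polycistronic BRET biosensor, 2.5 μg for Gq or 0.5 μg for G12, and grown about 40 h. They were then held 2 h in PBS with 0.1% glucose. The analogue (10−5 M) was added alone with coelenterazine 400A. The GFP10/RlucII ratio (515/410 nm) was read over 5 min and normalized to hUII or URP at 10−5 M.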

Assay [9] shares this target. In words: Agonist activity at human urotensin-2 receptor expressed in HEK293 cells assessed as Gq activation at 10^-5 M […] by BRET assay. In kind it is cell-based. The method, boiled down: as §1
The target in assay [10] is T1, Urotensin-2 receptor (Rattus norvegicus). In words: Allosteric modulation of urotensin-2 receptor in Sprague-Dawley rat thoracic aorta assessed as change in URP-mediated aortic ring contraction by measuring URP Emax at 1 uM preincubated for 15 mins followed by URP addition relative to KCl (reference value: 118 +/- 2%).
For assay [11] the target is unchanged. In words: Allosteric modulation of urotensin-2 receptor in Sprague-Dawley rat thoracic aorta assessed as change in human urotensin-2-mediated aortic ring contraction by measuring urotensin-2 Emax at 1 uM preincubated for 15 mins followed by urotensin-2 addition relative to KCl (reference value: 103 +/- 2%).

Calls of active or inactive are those of the source. The rule behind the calls is not given here.

A word on the Emax: it is the greatest response seen or fitted, relative to the assay's reference. With `NCCCN1N=C(CCc2ccc(O)cc2)c2ccccc2N(Cc2ccc3ccccc3c2)C1=O`, the Emax in assay [1] was 96%; in [2] it was 107%. Moreover, the Activity in assay [3] is less than 8%.
On the same counts, the results for `CNCCCCN1N=C(CCc2nc3ccccc3s2)c2ccccc2N(Cc2cccc3ccccc23)C1=O` are 99%, 99% and less than 8%.
On the same counts, the results for `NCCCN1N=C(CCc2nc3ccccc3s2)c2ccccc2N(Cc2cccc3ccccc23)C1=O` are 101%, 100% and less than 8%.
For `NCCCCN1N=C(CCc2nc3ccccc3s2)c2ccccc2N(Cc2ccc3ccccc3c2)C1=O`, the figures for the Emax in assay [1] and in [2] were 111% and 73%, respectively. In addition, the Activity in [3] was less than 8%.
In the same order, the values of `COc1ccc(CCC2=NN(CCCN)C(=O)N(Cc3ccc4ccccc4c3)c3ccccc32)cc1` are 41%, 55% and less than 8%.
On the same counts, the results for `COc1ccc(CCC2=NN(CCCCN)C(=O)N(Cc3ccc4ccccc4c3)c3ccccc32)cc1` are 72%, 55% and less than 8%.
In the same order, the values of `COc1ccc(/C=C/C2=NN(CCCCN)C(=O)N(Cc3ccc4ccccc4c3)c3ccccc32)cc1` are 110%, 108% and less than 8%.
As for `COc1ccc(/C=C/C2=NN(CCCN)C(=O)N(Cc3ccc4ccccc4c3)c3ccccc32)cc1`, the maximal response (Emax) in assay [1] was determined as 120%; in assay [2], 76%. In assay [3], the Activity is less than 8%.
Regarding `COc1ccc(/C=C/C2=NN(CCCCN)C(=O)N(Cc3ccc(-c4ccccc4)cc3)c3ccccc32)cc1`, the Emax in assay [1] was found to be 284%; in assay [2], 83%; in assay [4], 80%; in assay [5] it was 83%; in assay [6], 106%; in assay [7], 96%. In addition, in assay [3], the Activity is less than 8%. Moreover, the outcome in assay [8] and in [9] was inactive.
Take `NCCCCN1N=C(CCc2ccc(O)cc2)c2ccccc2N(Cc2ccc(-c3ccccc3)cc2)C1=O`: the maximal effect (Emax) in [1] amounted to 86%; in [2], 118%. Further, the Activity in assay [3] was less than 8%.
In the same order, the values of `CNCCCCN1N=C(CCc2nc3ccccc3s2)c2ccccc2N(Cc2ccc(-c3ccccc3)cc2)C1=O` are 91%, 90% and less than 8%.
In the same order, the values of `NCCCN1N=C(/C=C/c2ccc(O)cc2)c2ccccc2N(Cc2ccc(-c3ccccc3)cc2)C1=O` are 115%, 51% and less than 8%.
In the same order, the values of `NCCCCN1N=C(/C=C/c2ccc(O)cc2)c2ccccc2N(Cc2ccc3ccccc3c2)C1=O` are 114%, 55% and less than 8%.
For the compound `CC(C)[C@H](NC(=O)[C@@H]1CSSC[C@H](NC(=O)[C@H](C)N)C(=O)N[C@@H](Cc2ccccc2)C(=O)N[C@@H](Cc2ccc(-c3ccccc3)cc2)C(=O)N[C@@H](CCCCN)C(=O)N[C@@H](Cc2ccc(O)cc2)C(=O)N1)C(=O)O`, the Emax turned out to be 102% in [10] and 61% in [11].
As to `COc1ccc(/C=C/C2=NN(CCCN)C(=O)N(Cc3ccc(-c4ccccc4)cc3)c3ccccc32)cc1`, the Emax in [1] stood at 194%; in assay [2], 106%. Further, the Activity in assay [3] is less than 8%.
On the same counts, the results for `CNCCCN1N=C(CCc2nc3ccccc3s2)c2ccccc2N(Cc2ccc(-c3ccccc3)cc2)C1=O` are 110%, 76% and less than 8%.
On the same counts, the results for `NCCCN1N=C(CCc2nc3ccccc3s2)c2ccccc2N(Cc2ccc(-c3ccccc3)cc2)C1=O` are 99%, 75% and less than 8%.
In the case of `NCCCN1N=C(CCc2nc3ccccc3s2)c2ccccc2N(Cc2ccc3ccccc3c2)C1=O`, the Emax in [1] stood at 117%; in [2] it was 45%; in assay [4], 87%; in assay [5], 82%; in assay [6], 115%; in assay [7] it was 96%. Moreover, the Activity in [3] was less than 8%. The result in assay [8] and in [9] was inactive.
Regarding `CNCCCCN1N=C(CCc2nc3ccccc3s2)c2ccccc2N(Cc2ccc3ccccc3c2)C1=O`, the Emax in [1] was determined as 114%; in assay [2], 87%. In addition, in assay [3], the Activity was less than 8%.
In the same order, the values of `COc1ccc(CCC2=NN(CCCCN)C(=O)N(Cc3ccc(-c4ccccc4)cc3)c3ccccc32)cc1` are 84%, 82% and less than 8%.
On the same counts, the results for `NCCCN1N=C(/C=C/c2ccc(O)cc2)c2ccccc2N(Cc2ccc3ccccc3c2)C1=O` are 111%, 59% and less than 8%.
`NCCCCN1N=C(CCc2ccc(O)cc2)c2ccccc2N(Cc2ccc3ccccc3c2)C1=O`: the Emax turned out to be 75% in assay [1]; 98% in [2]; 83% in assay [4]; 78% in assay [5]; 90% in assay [6]; 98% in [7]. Moreover, the Activity in assay [3] was less than 8%. The result in assay [8] and in assay [9] was inactive.
As for `NCCCN1N=C(CCc2ccc(O)cc2)c2ccccc2N(Cc2ccc(-c3ccccc3)cc2)C1=O`, the Emax amounted to 90% in assay [1] and 95% in assay [2]. Moreover, the Activity in [3] was less than 8%.
On the same counts, the results for `NCCCCN1N=C(CCc2nc3ccccc3s2)c2ccccc2N(Cc2cccc3ccccc23)C1=O` are 124%, 100% and less than 8%.
In the same order, the values of `NCCCCN1N=C(CCc2nc3ccccc3s2)c2ccccc2N(Cc2ccc(-c3ccccc3)cc2)C1=O` are 112%, 68% and less than 8%.
Regarding `NCCCCN1N=C(/C=C/c2ccc(O)cc2)c2ccccc2N(Cc2ccc(-c3ccccc3)cc2)C1=O`, the Emax is 118% in assay [1]; 48% in assay [2]; 92% in [4]; 92% in assay [5]; 72% in [6]; 103% in [7]. For the same compound, the Activity in assay [3] is less than 8%. The outcome in assay [8] and in [9] was inactive.
Turning to `COc1ccc(CCC2=NN(CCCN)C(=O)N(Cc3ccc(-c4ccccc4)cc3)c3ccccc32)cc1`, the results for the Emax in assay [1] and in assay [2] were 47% and 59%, respectively. The Activity in assay [3] was less than 8%.
